Drawing on ChEMBL document CHEMBL4665625, “New pyrido[3,4-g]quinazoline derivatives as CLK1 and DYRK1A inhibitors: synthesis, biological evaluation and binding mode analysis” (Eur J Med Chem, 2019), this text covers Activity and viability for 16 compounds.

In data set [1] the target is T1, Glycogen synthase kinase-3 (Sus scrofa) (UniProt B2LUN4+I6LNT8). In words: Inhibition of porcine brain GSK-3alpha/beta assessed as residual activity at 10 uM using YRRAAVPPSPSLSRHSSPHQSpEDEEE as substrate in presence of [gamma-33P]ATP relative to control. The data set is classed as tissue-based. As to conditions: Sus scrofa domesticus.
Data set [2] deals with T2, Cyclin-dependent kinase 5/CDK5 activator 1 (Homo sapiens) (UniProt Q00535+Q15078). In words: Inhibition of recombinant human CDK5/p25 expressed in bacteria assessed as residual activity at 1 uM using histone H1 as substrate in presence of [gamma-33P]ATP relative to control. In short, it runs like this: (§1)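 Human recombinant CDK5/p25 (bacterially expressed) assayed with 0.8 μg/μl histone H1 as substrate and 15 μM [γ-33P]ATP. Residual activity versus DMSO controls, triplicate.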

Data set [3] concerns the target T1, Glycogen synthase kinase-3 (Sus scrofa). In words: Inhibition of porcine brain GSK-3alpha/beta assessed as residual activity at 1 uM using YRRAAVPPSPSLSRHSSPHQSpEDEEE as substrate in presence of [gamma-33P]ATP relative to control. It is filed as tissue-based. As to conditions: Sus scrofa domesticus. In short, it runs like this:
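Affinity-purified porcine brain GSK-3α/β with 0.01 µg/µl GS-1 peptide (phosphoserine-primed) as substrate and 15 µM [γ-33P]ATP. Buffer was 25 mM Tris-HCl pH 7.5, 10 mM MgCl2, 1 mM EGTA, 1 mM DTT, 50 µg/ml heparin and 0.15 mg/ml BSA. Radioactive incorporation was compared with DMSO-dilution controls, in triplicate.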

Data set [4] has as its target T2, Cyclin-dependent kinase 5/CDK5 activator 1 (Homo sapiens). In words: Inhibition of recombinant human CDK5/p25 expressed in bacteria assessed as residual activity at 10 uM using histone H1 as substrate in presence of [gamma-33P]ATP relative to control. In short, it runs like this: as §1
The species entered for data set [5] is Sus scrofa domesticus. The data set is described as follows: Inhibition of porcine brain CK1delta/epsilon assessed as residual activity at 1 uM using RRKHAAIGSpAYSITA as substrate in presence of [gamma-33P]ATP relative to control. It is filed as tissue-based.
The target of data set [6] is Dual specificity tyrosine-phosphorylation-regulated kinase 1A (Rattus norvegicus) (UniProt Q63470). The data set is described as follows: Inhibition of rat DYRK1A kinase domain (1 to 499 residues) expressed in bacteria assessed as residual activity at 10 uM using KKISGRLSPIMTEQ as substrate in presence of [gamma-33P]ATP relative to control. In short, it runs like this:
(§2)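 Buffer: 10 mM MgCl2, 1 mM EGTA, 1 mM DTT, 25 mM Tris-HCl pH 7.5, 50 μg/ml heparin, 0.15 mg/ml BSA.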

For data set [7], the species on record is Sus scrofa domesticus. In words: Inhibition of porcine brain CK1delta/epsilon assessed as residual activity at 10 uM using RRKHAAIGSpAYSITA as substrate in presence of [gamma-33P]ATP relative to control. The data set is classed as tissue-based.
Data set [8] has as its target Dual specificity protein kinase CLK1 (Mus musculus) (UniProt P22518). The data set is described as follows: Inhibition of recombinant mouse CLK1 expressed in bacteria assessed as residual activity at 1 uM using GRSRSRSRSRSR as substrate in presence of [gamma-33P]ATP relative to control.
Data set [9] concerns the target Dual specificity tyrosine-phosphorylation-regulated kinase 1A (Rattus norvegicus) (UniProt Q63470). The data set is described as follows: Inhibition of rat DYRK1A kinase domain (1 to 499 residues) expressed in bacteria assessed as residual activity at 1 uM using KKISGRLSPIMTEQ as substrate in presence of [gamma-33P]ATP relative to control. A digest of the protocol:
as §2

For data set [10], the target named is Dual specificity protein kinase CLK1 (Mus musculus) (UniProt P22518). In words: Inhibition of recombinant mouse CLK1 expressed in bacteria assessed as residual activity at 10 uM using GRSRSRSRSRSR as substrate in presence of [gamma-33P]ATP relative to control.
The subject of the next data set is U2OS. In words: Antiproliferative activity against human U2OS cells assessed as cell viability at 2 uM after 48 hrs by CellTiter96 AQueous assay relative to control. As to conditions: read-out: Activity. The data set is classed as functional. A digest of the protocol: (§3)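 Cells grown in McCoy's 5a (HCT116), DMEM (SH-SY5Y, MDA-MB231, U-2 OS) or DMEM:F12 (hTERT-RPE1), each with 10% fetal calf serum, 2 mM L-glutamine, penicillin/streptomycin. Exposed to compound at 2 μM for 48 h; viability read by CellTiter96 AQueous per manufacturer, as % of DMSO-treated cells. Triplicate, mean ± SD; staurosporine as positive control.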

Data set [11] can be described thus: Antiproliferative activity against hTERT-RPE1 cells assessed as cell viability at 2 uM after 48 hrs by CellTiter96 AQueous assay relative to control. The data set is classed as cell-based, TERT-RPE1. As to conditions: human, read-out: Activity. A digest of the protocol: as §3
The test system of a further data set is SH-SY5Y. The data set is described as follows: Antiproliferative activity against human SH-SY5Y cells assessed as cell viability at 2 uM after 48 hrs by CellTiter96 AQueous assay relative to control. It is filed as functional. As to conditions: read-out: Activity. A digest of the protocol: as §3
In a further data set the test system is MDA-MB-231. The data set is described as follows: Antiproliferative activity against human MDA-MB-231 cells assessed as cell viability at 2 uM after 48 hrs by CellTiter96 AQueous assay relative to control. It is filed as functional. As to conditions: read-out: Activity. In short, it runs like this: as §3
For a further data set, the system named is HCT-116. The data set is described as follows: Antiproliferative activity against human HCT116 cells assessed as cell viability at 2 uM after 48 hrs by CellTiter96 AQueous assay relative to control. The data set is classed as functional. As to conditions: read-out: Activity. In short, it runs like this:
as §3

Dual specificity protein kinase CLK1 (Mus musculus), sequence (P22518 whole entry, looked up, the tested form may be a part): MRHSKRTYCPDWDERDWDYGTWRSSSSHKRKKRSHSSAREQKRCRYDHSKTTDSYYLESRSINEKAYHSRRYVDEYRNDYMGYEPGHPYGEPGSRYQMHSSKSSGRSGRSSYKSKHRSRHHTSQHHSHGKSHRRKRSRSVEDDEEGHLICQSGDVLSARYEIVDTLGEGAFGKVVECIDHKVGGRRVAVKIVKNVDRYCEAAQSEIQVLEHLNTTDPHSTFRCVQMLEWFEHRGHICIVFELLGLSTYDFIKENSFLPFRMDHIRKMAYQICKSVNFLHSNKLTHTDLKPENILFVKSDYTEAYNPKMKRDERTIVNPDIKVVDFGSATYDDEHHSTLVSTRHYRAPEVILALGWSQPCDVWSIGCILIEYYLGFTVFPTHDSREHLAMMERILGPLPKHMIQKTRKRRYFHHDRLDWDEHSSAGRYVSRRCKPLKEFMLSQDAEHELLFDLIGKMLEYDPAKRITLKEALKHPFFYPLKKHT
T2 sequence (Q00535 whole entry): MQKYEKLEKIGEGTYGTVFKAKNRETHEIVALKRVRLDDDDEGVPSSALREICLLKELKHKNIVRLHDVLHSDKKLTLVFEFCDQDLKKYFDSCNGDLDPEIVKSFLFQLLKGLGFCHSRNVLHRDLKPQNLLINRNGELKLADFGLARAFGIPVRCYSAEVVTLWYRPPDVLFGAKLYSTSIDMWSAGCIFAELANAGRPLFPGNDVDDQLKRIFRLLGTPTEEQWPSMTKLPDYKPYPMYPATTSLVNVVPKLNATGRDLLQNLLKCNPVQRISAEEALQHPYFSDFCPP
T2 sequence (Q15078 99-307 partner limits assumed): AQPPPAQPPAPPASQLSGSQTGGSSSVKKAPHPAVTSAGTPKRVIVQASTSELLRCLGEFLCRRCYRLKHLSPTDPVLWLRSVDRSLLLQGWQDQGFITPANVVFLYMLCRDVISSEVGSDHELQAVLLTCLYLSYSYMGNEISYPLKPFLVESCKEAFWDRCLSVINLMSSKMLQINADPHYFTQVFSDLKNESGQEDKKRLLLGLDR

As for `O=[N+]([O-])c1c2ccncc2cc2cnc(NCCN3CCCC3)nc12`, the Activity in [1] was found to be 33%; in [2] it was 100%; in data set [3], 81%; in data set [4], 83%; in the data set listed under Sus scrofa domesticus [5], 92%; in [6] it was 29%. In addition, the Activity in the data set listed under Sus scrofa domesticus [7] is 73%; in data set [8], 27%; in data set [9], 83%; in data set [10] it was 7%.
As to `CN(C)CCCNc1ncc2cc3cnccc3c([N+](=O)[O-])c2n1`, the Activity worked out at 24% in [1]; 100% in data set [2]; 80% in [3]; 64% in data set [4]; 86% in the data set filed under Sus scrofa domesticus [5]; 31% in data set [6]. Also, the Activity was determined as 59% in the data set listed under Sus scrofa domesticus [7], 27% in [8], 84% in data set [9] and 3% in data set [10].
As to `Nc1c2ccncc2cc2cnc(-c3ccccc3)nc12`, the Activity was found to be 40% in [1]; 92% in data set [2]; 85% in [3]; 65% in data set [4]; 62% in the data set listed under Sus scrofa domesticus [5]; 41% in data set [6]. In addition, the Activity in the data set filed under Sus scrofa domesticus [7] was found to be 51%; in data set [8] it was 68%; in data set [9], 80%; in data set [10], 32%.
With `CCN(CC)CCNc1ncc2cc3cnccc3c(N)c2n1`, the Activity in data set [1] amounted to 34%; in data set [2], 97%; in [3], 73%; in data set [4], 40%; in the data set listed under Sus scrofa domesticus [5], 91%; in data set [6], 6%. The Activity came to 60% in the data set listed under Sus scrofa domesticus [7], 31% in data set [8], 49% in data set [9] and 3% in data set [10].
For the compound `O=[N+]([O-])c1c2ccncc2cc2cnc(NCCN3CCOCC3)nc12`, the Activity is 43% in data set [1]; 100% in data set [2]; 88% in data set [3]; 69% in data set [4]; 93% in the data set listed under Sus scrofa domesticus [5]; 20% in data set [6]. The Activity was determined as 75% in the data set listed under Sus scrofa domesticus [7], 36% in data set [8], 73% in data set [9] and 5% in data set [10].
Consider `Nc1ncc2cc3cnccc3c(N)c2n1`, for which the viability at 2 µM in the data set with U2OS worked out at 0.4%; in the data set with SH-SY5Y, 0.9%; with MDA-MB-231, 43.4%; in the data set with HCT-116, 1.3%. In addition, the viability at 48 h, 2 µM in [11] was found to be 0.2%.
In the case of `Nc1c2ccncc2cc2cnc(NCCCN3CCCCC3)nc12`, the Activity was determined as 30% in data set [1]; 100% in data set [2]; 51% in data set [3]; 62% in data set [4]; 76% in the data set filed under Sus scrofa domesticus [5]; 4% in [6]. In addition, the Activity was 48% in the data set listed under Sus scrofa domesticus [7], 30% in [8], 26% in [9] and 4% in [10].
Regarding `CCN(CC)CCCNc1ncc2cc3cnccc3c([N+](=O)[O-])c2n1`, the Activity was 24% in data set [1]; 100% in [2]; 92% in data set [3]; 50% in [4]; 87% in the data set filed under Sus scrofa domesticus [5]; 23% in data set [6]. Further, the Activity in the data set listed under Sus scrofa domesticus [7] worked out at 59%; in data set [8], 31%; in [9], 72%; in data set [10], 4%.
With `CN(C)CCNc1ncc2cc3cnccc3c(N)c2n1`, the Activity was determined as 48% in data set [1]; 96% in data set [2]; 58% in [3]; 86% in data set [4]; 78% in the data set listed under Sus scrofa domesticus [5]; 32% in data set [6]. The Activity in the data set filed under Sus scrofa domesticus [7] was found to be 82%; in data set [8], 51%; in data set [9] it was 60%; in data set [10], 21%.
In the case of `O=[N+]([O-])c1c2ccncc2cc2cnc(NCCN3CCCCC3)nc12`, the Activity in [1] worked out at 1%; in data set [2], 96%; in data set [3] it was 39%; in data set [4], 85%; in the data set listed under Sus scrofa domesticus [5] it was 81%; in data set [6], 26%. Moreover, the Activity in the data set filed under Sus scrofa domesticus [7] amounted to 37%; in data set [8] it was 42%; in data set [9], 52%; in [10], 1%.
Consider `Nc1c2ccncc2cc2cnc(NCCN3CCCCC3)nc12`, for which the Activity in data set [1] came out at 24%; in data set [2], 95%; in data set [3] it was 43%; in data set [4], 76%; in the data set listed under Sus scrofa domesticus [5], 74%; in data set [6], 16%. For the same compound, the Activity in the data set filed under Sus scrofa domesticus [7] stood at 52%; in data set [8], 44%; in data set [9] it was 37%; in data set [10], 11%.
For `CCN(CC)CCNc1ncc2cc3cnccc3c([N+](=O)[O-])c2n1`, the Activity worked out at 26% in data set [1]; 100% in [2]; 74% in data set [3]; 79% in [4]; 91% in the data set filed under Sus scrofa domesticus [5]; 47% in data set [6]. Also, the Activity in the data set listed under Sus scrofa domesticus [7] turned out to be 78%; in [8] it was 46%; in data set [9], 88%; in data set [10], 8%.
For `CN1CCN(CCNc2ncc3cc4cnccc4c([N+](=O)[O-])c3n2)CC1`, the Activity in [1] is 22%; in [2], 84%; in [3], 69%; in data set [4], 77%; in the data set listed under Sus scrofa domesticus [5], 63%; in data set [6], 6%. For the same compound, the Activity came to 38% in the data set listed under Sus scrofa domesticus [7], 32% in data set [8], 32% in [9] and 0% in [10].
As for `O=[N+]([O-])c1c2ccncc2cc2cnc(-c3ccccc3)nc12`, the Activity was determined as 100% in data set [1]; 100% in data set [2]; 100% in data set [3]; 62% in data set [4]; 100% in the data set filed under Sus scrofa domesticus [5]; 38% in data set [6]. The Activity in the data set listed under Sus scrofa domesticus [7] was 57%; in data set [8] it was 71%; in data set [9] it was 100%; in data set [10], 17%.
Consider `Nc1c2ccncc2cc2cnc(NCCN3CCCC3)nc12`, for which the Activity was determined as 29% in [1]; 100% in data set [2]; 62% in data set [3]; 51% in data set [4]; 90% in the data set filed under Sus scrofa domesticus [5]; 7% in data set [6]. The Activity came out at 61% in the data set filed under Sus scrofa domesticus [7], 33% in data set [8], 54% in data set [9] and 4% in [10].
Take `O=[N+]([O-])c1c2ccncc2cc2cnc(NCCCN3CCCC3)nc12`: the Activity in [1] amounted to 24%; in [2], 100%; in data set [3], 78%; in data set [4], 50%; in the data set filed under Sus scrofa domesticus [5], 100%; in [6], 6%. Also, the Activity in the data set listed under Sus scrofa domesticus [7] was determined as 37%; in data set [8] it was 37%; in [9] it was 87%; in data set [10] it was 5%.
